Screening results as filed in PubChem.
T cell HTS: modulators of CD8 T cell-vesicle binding, primary screen, mouse 2C CD8+ T cells, flow cytometry. response (vesicle binding), % at 7 µM. hit rate 0.068% among 330,000. 2C CD8+ T cell-vesicle binding; stronger effect = lower value;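 active = response, share of CD8 T cells binding vesicles, and their 90th percentile fluorescence all below set limits, cut at about 80% in these data, passing the limit was not always enough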;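 note: values below 100% mean blocked vesicle binding to the CD8+ T cells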
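Test system: purified 2C TCR transgenic mouse naive CD8+ T cells. Probe or stimulus: QL9-peptide-loaded Drosophila micro-vesicles bearing Ld, ICAM-1 and B7-1. Incubation: binding step 1.5 h, 37 °C, antibody labelling 20 min, ice. Measured by: flow cytometry of vesicle-bound cells.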
Mcl1-Bid inh: Mcl-1/Bid binding inhibitors, primary screen, biochemical, TR-FRET, 1536-well. Induced myeloid leukemia cell differentiation protein Mcl-1 (Homo sapiens), Q07820. TR-FRET Mcl-1/Bid-Dy647 peptide binding. inhibition, % at 21.7 µM. hit rate 0.97% among 220,000;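 active = compounds that cut the binding signal by more than half at the single screening dose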;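 note: His-tagged Mcl-1 with europium anti-His antibody binding Bid BH3 peptide; 0% = Mcl-1 plus peptide wells and 100% = peptide-only wells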
Target sequence (Q07820 whole entry, looked up): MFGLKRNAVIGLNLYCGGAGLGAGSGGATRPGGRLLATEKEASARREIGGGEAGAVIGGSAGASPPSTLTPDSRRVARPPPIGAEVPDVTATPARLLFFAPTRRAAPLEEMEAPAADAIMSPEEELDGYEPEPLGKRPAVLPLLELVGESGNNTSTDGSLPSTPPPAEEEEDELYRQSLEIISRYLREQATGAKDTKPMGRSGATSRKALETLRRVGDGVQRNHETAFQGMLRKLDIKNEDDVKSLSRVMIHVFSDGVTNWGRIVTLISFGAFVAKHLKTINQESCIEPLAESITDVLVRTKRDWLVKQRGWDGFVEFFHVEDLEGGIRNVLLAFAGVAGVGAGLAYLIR
Pemphigus Ab inh: inhibitors of pemphigus antibody binding to DSG3, primary screen, biochemical, bead-based, flow cytometry, scFv-GFP | hit rate 0.48% among 310,000 | AID 588358, 2011 | DSG3-coupled beads, scFv-anti-DSG3-GFP binding; stronger effect = lower value | Desmoglein-3 (Homo sapiens), P32926 | binding (percent of control), % at 10 µM;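 active = binding more than 3 SD below its plate's average and above zero; inconclusive = below that plate limit but binding exactly zero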
Mcl1-Noxa inh: Mcl-1/Noxa binding inhibitors, primary screen, biochemical, TR-FRET, 1536-well | Induced myeloid leukemia cell differentiation protein Mcl-1 (Homo sapiens), Q07820 | TR-FRET Mcl-1/Noxa peptide binding, 2 h | inhibition, % at 21.7 µM | hit rate 1.5% among 220,000 | AID 1022, 2008;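 active = compounds that cut the protein-peptide binding signal by more than 50% relative to plate controls in a single-dose test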;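 note: His-tagged Mcl-1 with rhodamine Noxa BH3 peptide and terbium anti-His antibody; 0% = Mcl-1 plus Noxa peptide wells and 100% = peptide-only wells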
Bim-Mcl-1: inhibitors of Bim peptide binding to Mcl-1, primary screen, biochemical, bead-based flow cytometry, multiplex; Induced myeloid leukemia cell differentiation protein Mcl-1 (Homo sapiens), Q07820; Bim peptide-Mcl-1 binding; inhibition, % at 10 µM; hit rate 0.1% among 190,000; in the data active = inhibition above about 40%;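 note: 0% = no compound tracer wells and 100% = peptide blocker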
MCL1 BIM primary: inhibitors of MCL1 binding to BIM-BH3, primary screen, biochemical, fluorescence polarization; Induced myeloid leukemia cell differentiation protein Mcl-1 (Homo sapiens), Q07820; GST-MCL1 / FITC-Bim-BH3 fluorescence polarization; inhibition, % at 10.9 µM; hit rate 0.68% among 320,000; AID 2057, 2009;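 active = inhibition above the mean inhibition of all tested compounds plus 3 SD, set per campaign, cut at about 40% in these data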;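 note: 0% = DMSO wells and 100% = unlabeled Bim-BH3 peptide control; higher means more loss of mP so more displacement of Bim peptide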
Numbers without * were called inactive. The list is not random: actives were taken first. Their share in the collection is about 2.3%.

What do the screens show for `CCOC(=O)c1ccc(COc2ccc(C(C)C)cc2)o1`?
T cell HTS: 217.0; Mcl1-Bid inh: -0.9; Pemphigus Ab inh: 116.2; Mcl1-Noxa inh: 1.4; Bim-Mcl-1: 2.0; MCL1 BIM primary: 5.1

What do the screens show for `COc1cc2cccc(OC)c(=O)c2c(O)c1OC`?
T cell HTS: 242.7; Mcl1-Bid inh: -10.0; Pemphigus Ab inh: 91.9; Mcl1-Noxa inh: -1.6; Bim-Mcl-1: -2.0; MCL1 BIM primary: 6.9

Results for COc1ccc(NC2CCN(C3CC(=O)N(c4ccc(F)c(Cl)c4)C3=O)CC2)cc1 (stereo not given) ?
T cell HTS: 175.5; Mcl1-Bid inh: -38.4; Mcl1-Noxa inh: 56.0*; Bim-Mcl-1: -3.0; MCL1 BIM primary: 4.0

What do the screens show for `Cc1[nH]c2ccccc2c1/C=N\NC(=O)CNc1ccc2c(c1)OCO2`?
T cell HTS: 251.2; Mcl1-Bid inh: -15.6; Pemphigus Ab inh: 80.8; Mcl1-Noxa inh: 55.8*; Bim-Mcl-1: 1.0; MCL1 BIM primary: -3.4

What do the screens show for `Cn1c(SCC(=O)NCC2CCCO2)nnc1-c1c[nH]c2ccccc12` (stereo not given)?
T cell HTS: 192.7; Mcl1-Bid inh: -11.4; Pemphigus Ab inh: inconclusive; Mcl1-Noxa inh: -7.7; Bim-Mcl-1: 0.0; MCL1 BIM primary: -2.6

How did Cc1ccc(C(=O)ONc2ccc(N=NC(=O)c3ccccc3O)cc2)cc1 do in these assays?
T cell HTS: 84.2; Mcl1-Bid inh: 101.5*; Pemphigus Ab inh: 106.9; Mcl1-Noxa inh: 81.0*; Bim-Mcl-1: 3.0; MCL1 BIM primary: 8.4

Results for Cc1cccc(-c2noc(CCCC(=O)NC3CCCC3)n2)c1 ?
T cell HTS: 214.1; Pemphigus Ab inh: 91.6; MCL1 BIM primary: 4.4

Results for CCCCn1c(O)c(N=NC(=O)c2ccccc2NS(=O)(=O)c2cccs2)c2ccccc21 ?
T cell HTS: 244.4; Mcl1-Bid inh: -37.4; Pemphigus Ab inh: 91.4; Mcl1-Noxa inh: 8.2; Bim-Mcl-1: 0.0; MCL1 BIM primary: 15.9

How did NS(=O)(=O)c1ccc(-c2ccc(/C=C3\SC(=S)N(C4CCS(=O)(=O)C4)C3=O)o2)cc1 (stereo not given) do in these assays?
T cell HTS: 149.5; Mcl1-Bid inh: 51.1*; Pemphigus Ab inh: 77.3*; Mcl1-Noxa inh: 79.0*; MCL1 BIM primary: -57.7

What do the screens show for `N#CC(C(=O)Nc1ccc(Cl)cc1)=C1Nc2ccccc2N1`?
T cell HTS: 363.2; Mcl1-Bid inh: -1.5; Pemphigus Ab inh: 110.5; Mcl1-Noxa inh: 50.6*; Bim-Mcl-1: 1.0; MCL1 BIM primary: 2.3

How did Cc1cc(CNCCN(C)C)c(C)n1-c1cc(S(=O)(=O)N2CCOCC2)ccc1N1CCCC1 do in these assays?
Pemphigus Ab inh: 109.0

Results for CC(=O)c1sc(N/N=C\c2cccc(Br)c2)nc1C ?
T cell HTS: 566.9; Mcl1-Bid inh: -39.4; Pemphigus Ab inh: 93.2; Mcl1-Noxa inh: 50.6*; Bim-Mcl-1: -5.0; MCL1 BIM primary: -19.2

Results for CCOc1ccc(/C(O)=C2/C(=O)C(=O)N(c3cc(C)on3)C2c2ccc(C(=O)OC)cc2)cc1 (stereo not given) ?
T cell HTS: 168.5; Mcl1-Bid inh: -22.0; Pemphigus Ab inh: -30.7*; Mcl1-Noxa inh: 14.7; Bim-Mcl-1: -4.0; MCL1 BIM primary: 6.0

Results for O=C1Nc2cc(Cl)ccc2Nc2cscc21 ?
T cell HTS: 350.2; Pemphigus Ab inh: 98.1; MCL1 BIM primary: 14.1

What do the screens show for `O=C(Nc1cccc(-c2cn3c(n2)SCC3)c1)c1ccc2c(c1)OCO2`?
T cell HTS: 205.1; Mcl1-Bid inh: -26.4; Pemphigus Ab inh: 86.2; Mcl1-Noxa inh: 39.1; Bim-Mcl-1: -24.0; MCL1 BIM primary: -1.4

Results for Cc1c(NC(=S)NC(NC(=O)C(C)C)C(Cl)(Cl)Cl)c(=O)n(-c2ccccc2)n1C (stereo not given) ?
T cell HTS: 242.3; Mcl1-Bid inh: 95.8*; Pemphigus Ab inh: 90.8; Mcl1-Noxa inh: 2.5; Bim-Mcl-1: -3.0; MCL1 BIM primary: 6.4

Results for O=C(O)c1cc(C(=O)O)cc(-c2ccc(/C=c3/sc4nc5ccccc5n4c3=O)o2)c1 ?
Mcl1-Bid inh: -32.2; Mcl1-Noxa inh: 54.1*; Bim-Mcl-1: 1.0

What do the screens show for `N=c1c(C(=O)NCc2ccc(F)cc2)cc2c(=O)n3ccccc3nc2n1Cc1ccco1`?
T cell HTS: 314.3; Mcl1-Bid inh: 1.4; Pemphigus Ab inh: 161.6; Mcl1-Noxa inh: 44.8; Bim-Mcl-1: -6.0; MCL1 BIM primary: 5.2

How did COC(=O)c1ccccc1S(=O)(=O)N1CCn2cccc2C1C (stereo not given) do in these assays?
T cell HTS: 508.0; Mcl1-Bid inh: 69.3*; Pemphigus Ab inh: 108.9; Mcl1-Noxa inh: 21.6; Bim-Mcl-1: 6.0; MCL1 BIM primary: 15.1

How did COc1ccc(C(CC(=O)N2CCCC(C)C2)c2c(OC)cc(OC)c3c(-c4ccccc4)cc(=O)oc23)cc1 (stereo not given) do in these assays?
T cell HTS: 133.1; Mcl1-Bid inh: -102.5; Pemphigus Ab inh: 102.2; Mcl1-Noxa inh: 59.3*; MCL1 BIM primary: 19.7

How did CCOC(=O)c1c(NC(=O)CSc2nc3ccc(C)cc3[nH]2)sc2c1CC(C)(C)NC2(C)C do in these assays?
T cell HTS: 965.2; Pemphigus Ab inh: inconclusive; MCL1 BIM primary: -12.4

How did CCC1CSC(Nc2ccc(C(=O)/C=C/c3ccc(OC)c(OC)c3)cc2)=N1 (stereo not given) do in these assays?
T cell HTS: 228.6; Mcl1-Bid inh: -27.9; Pemphigus Ab inh: 112.7; Mcl1-Noxa inh: 67.7*; Bim-Mcl-1: 0.0; MCL1 BIM primary: -1.5

How did COc1ccc(S(=O)(=O)NNC(=S)NCCc2ccccc2)c(OC)c1 do in these assays?
T cell HTS: inactive; MCL1 BIM primary: 7.7

How did Cn1nnnc1SCC1=C(C(=O)O)N2C(=O)C(NC(=O)C3CC3c3ccccc3)C2SC1 (stereo not given) do in these assays?
T cell HTS: 406.5; Mcl1-Bid inh: -56.4; Pemphigus Ab inh: 98.0; Mcl1-Noxa inh: 25.7; Bim-Mcl-1: 3.0; MCL1 BIM primary: 17.9

How did CSc1cccc(NS(=O)(=O)c2ccc(-c3coc(C)n3)cc2)c1 do in these assays?
T cell HTS: 314.3; Pemphigus Ab inh: 3.0*; MCL1 BIM primary: -4.6

What do the screens show for `CCN(CC)CC(C)OC(=O)c1cc(OC)c(OC)c(OC)c1` (stereo not given)?
T cell HTS: 816.2; Mcl1-Bid inh: 50.7*; Pemphigus Ab inh: 102.1; Mcl1-Noxa inh: 3.5; Bim-Mcl-1: -1.0; MCL1 BIM primary: 0.4

What do the screens show for `CC1Cc2ccccc2N1C(=O)c1ccc2nccnc2c1` (stereo not given)?
T cell HTS: 456.4; Pemphigus Ab inh: 97.7
